Reference: ChEMBL document CHEMBL3351355, “Structure-affinity/activity relationships of 1,4-dioxa-spiro[4.5]decane based ligands at α1 and 5-HT1A receptors” (Eur J Med Chem, 2014)

Columns and labels:
[1] = target: T1, Alpha-1D adrenergic receptor (Rattus norvegicus) (UniProt P23944); assay: Antagonist activity at alpha1D adrenoceptor in Wistar rat thoracic aorta assessed as noradrenaline-induced contractions after 30 mins
T1 sequence (whole entry): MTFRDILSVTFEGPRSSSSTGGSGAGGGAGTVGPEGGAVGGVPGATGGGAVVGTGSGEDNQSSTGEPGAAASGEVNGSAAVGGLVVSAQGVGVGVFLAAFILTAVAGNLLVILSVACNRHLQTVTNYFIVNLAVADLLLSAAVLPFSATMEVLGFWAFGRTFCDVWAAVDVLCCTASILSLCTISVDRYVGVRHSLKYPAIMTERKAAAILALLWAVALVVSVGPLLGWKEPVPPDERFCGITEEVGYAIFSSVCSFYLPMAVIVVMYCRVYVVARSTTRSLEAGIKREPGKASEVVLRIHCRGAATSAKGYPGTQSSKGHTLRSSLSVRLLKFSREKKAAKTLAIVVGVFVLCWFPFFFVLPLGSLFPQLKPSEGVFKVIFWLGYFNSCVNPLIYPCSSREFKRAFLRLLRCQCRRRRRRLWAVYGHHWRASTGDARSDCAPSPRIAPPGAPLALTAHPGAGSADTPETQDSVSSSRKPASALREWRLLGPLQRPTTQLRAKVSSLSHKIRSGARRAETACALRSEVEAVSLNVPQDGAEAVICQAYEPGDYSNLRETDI

[2] = target: T2, Alpha-1D adrenergic receptor (Homo sapiens, UniProt P25100); assay: Displacement of [3H]prazosin from human recombinant alpha1D adrenoceptor expressed in CHO cells after 30 mins by liquid scintillation counting; format: cell-based
T2 sequence (P25100 whole entry): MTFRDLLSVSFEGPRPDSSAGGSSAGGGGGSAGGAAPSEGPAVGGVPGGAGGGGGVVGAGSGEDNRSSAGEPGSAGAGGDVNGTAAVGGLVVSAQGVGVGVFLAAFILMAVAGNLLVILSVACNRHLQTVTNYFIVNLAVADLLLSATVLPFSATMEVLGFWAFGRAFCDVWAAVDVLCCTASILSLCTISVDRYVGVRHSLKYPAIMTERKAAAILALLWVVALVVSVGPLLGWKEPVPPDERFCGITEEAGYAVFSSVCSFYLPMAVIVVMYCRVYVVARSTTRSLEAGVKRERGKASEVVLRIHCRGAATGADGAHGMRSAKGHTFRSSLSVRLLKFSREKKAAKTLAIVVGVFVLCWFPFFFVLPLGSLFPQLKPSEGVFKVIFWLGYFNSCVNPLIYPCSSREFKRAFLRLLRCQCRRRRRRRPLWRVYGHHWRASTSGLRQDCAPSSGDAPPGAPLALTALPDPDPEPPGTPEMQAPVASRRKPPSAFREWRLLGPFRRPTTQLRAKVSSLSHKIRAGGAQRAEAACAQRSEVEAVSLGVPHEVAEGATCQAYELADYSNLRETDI
Method in brief: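 CHO cells were stably transfected by electroporation with each human α1 subtype. Membranes (70 µg protein) were incubated in 50 mM Tris pH 7.4 with 0.1–0.4 nM [3H]prazosin and competitor (1 pM–1 µM) for 30 min at 25 °C. Nonspecific binding with 10 µM tamsulosin. Filtration and scintillation counting. pKi from 2–3 experiments in duplicate.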

[3] = target: T3, 5-hydroxytryptamine receptor 1A (Homo sapiens, UniProt P08908); assay: Displacement of [3H]8-OH-DPAT from human recombinant 5-HT1A receptor expressed in HeLa cells after 30 mins by liquid scintillation counting; format: cell-based
T3 sequence (P08908 whole entry): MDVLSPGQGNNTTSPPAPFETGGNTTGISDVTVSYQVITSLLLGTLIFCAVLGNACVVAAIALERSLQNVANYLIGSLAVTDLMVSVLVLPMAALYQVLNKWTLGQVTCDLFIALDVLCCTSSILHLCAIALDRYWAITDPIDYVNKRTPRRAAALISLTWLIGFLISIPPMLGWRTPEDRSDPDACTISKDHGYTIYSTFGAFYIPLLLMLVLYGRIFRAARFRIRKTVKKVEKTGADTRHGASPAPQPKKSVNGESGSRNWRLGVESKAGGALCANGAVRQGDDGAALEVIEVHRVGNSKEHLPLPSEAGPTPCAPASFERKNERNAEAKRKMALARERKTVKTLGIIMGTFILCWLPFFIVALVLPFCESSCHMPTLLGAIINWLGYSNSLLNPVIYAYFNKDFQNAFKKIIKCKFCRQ
Method in brief: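 HeLa cells stably carrying genomic clone G-21 were grown in DMEM with 10% FCS, then lysed in Tris/EDTA pH 7.4. Membranes (80–90 µg protein) were incubated in 50 mM Tris, 2.5 mM MgCl2, 10 µM pargyline, pH 7.4, with 1 nM [3H]8-OH-DPAT and competitor (1 pM–1 µM) for 30 min at 30 °C, in triplicate. Nonspecific binding with 10 µM 5-HT. pKi from 2–3 experiments.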

[4] = target: T4, 5-hydroxytryptamine receptor 1A (Homo sapiens) (UniProt P08908); assay: Agonist activity at human recombinant 5-HT1A receptor expressed in HeLa cells after 30 mins by [35S]GTPgammaS binding assay; format: functional, cell-based
T4 sequence (whole entry): T3 sequence (P08908 whole entry)
Method in brief: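 HeLa membranes expressing human 5-HT1A (50–70 µg protein) in 20 mM HEPES, 3 mM MgSO4, 120 mM NaCl pH 7.4 with 30 µM GDP; test drug 0.01 nM–10 µM, 20 min at 30 °C, then 200 pM [35S]GTPγS for 30 min at 30 °C. Nonspecific with 10 µM GTPγS; filtration and scintillation counting. Emax as % of maximal 8-OH-DPAT stimulation; pD2 = −log EC50.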

[5] = target: T4, 5-hydroxytryptamine receptor 1A (Homo sapiens); assay: Agonist activity at human recombinant 5-HT1A receptor expressed in HeLa cells after 30 mins by [35S]GTPgammaS binding assay relative to control; format: functional, cell-based
Method in brief: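 HeLa membranes (50–70 µg protein) in 20 mM HEPES, 3 mM MgSO4, 120 mM NaCl, pH 7.4, preincubated 20 min at 30 °C with 30 µM GDP and drug (0.01 nM–10 µM), then 200 pM [35S]GTPγS added for 30 min at 30 °C. Nonspecific binding with 10 µM GTPγS. Filtration and scintillation counting. Data expressed as % increase over basal, 8-OH-DPAT maximum = 100%. Emax and pD2 derived.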

Structure (SMILES)	pKb [1]	Ki [2] [nM]	Ki [3] [nM]	pD2 [4]	Emax [5] [%]
COc1ccccc1N1CCN(CC2COC3(CCN(S(=O)(=O)c4ccc(OC(F)(F)F)cc4)CC3)O2)CC1 (configuration not stated)	7.37	26.3	69.2	–	–
COc1ccccc1N1CCN(CC2COC3(CCS(=O)(=O)CC3)O2)CC1 (configuration not stated)	7.2	51.3	81.3	–	–
COc1ccccc1N1CCN(CC2COC3(CCOCC3)O2)CC1 (configuration not stated)	7.33	25.1	46.8	6.82	31
COc1ccccc1N1CCN(CC2COC3(CCN(C(=O)c4ccc(C(F)(F)F)cc4)CC3)O2)CC1 (configuration not stated)	7.29	11	50.1	–	–
COc1ccccc1N1CCN(CC2COC3(CCN(S(=O)(=O)c4ccc(C)cc4)CC3)O2)CC1 (configuration not stated)	6.96	10.7	26.9	7.33	28
COc1ccccc1N1CCN(CC2COC3(CCN(S(=O)(=O)c4ccccc4)CC3)O2)CC1 (configuration not stated)	7.05	12.3	52.5	–	–
COc1ccccc1N1CCN(CC2COC3(CCN(c4ccccn4)CC3)O2)CC1 (configuration not stated)	6.87	22.9	8.91	6.49	41
CCCCNC(=O)N1CCC2(CC1)OCC(CN1CCN(c3ccccc3OC)CC1)O2 (configuration not stated)	7.29	19.1	79.4	6.53	30
COc1ccccc1N1CCN(CC2COC3(CCCCC3)O2)CC1 (configuration not stated)	7.88	> 1000	5.13	8.61	48
COc1ccccc1N1CCN(CC2COC3(CCNCC3)O2)CC1 (configuration not stated)	6.89	37.2	158	–	–
COc1ccccc1N1CCN(CC2COC3(CCN(C(=O)C4CCCCC4)CC3)O2)CC1 (configuration not stated)	7.02	39.8	20.4	7.29	33
COc1ccccc1N1CCN(CC2COC3(CCN(C(C)=O)CC3)O2)CC1 (configuration not stated)	6.48	89.1	64.6	–	–
COc1ccccc1N1CCN(CC2COC3(CCN(S(=O)(=O)c4ccc([N+](=O)[O-])cc4)CC3)O2)CC1 (configuration not stated)	8.02	5.75	24.5	7.65	37
COc1ccccc1N1CCN(CC2COC3(CCN(S(=O)(=O)c4cccs4)CC3)O2)CC1 (configuration not stated)	7.27	9.77	60.3	–	–
COc1ccccc1N1CCN(CC2COC3(CCN(c4ccccc4)CC3)O2)CC1 (configuration not stated)	7.43	8.13	15.8	7.14	42
COc1ccccc1N1CCN(CC2COC3(CCN(Cc4ccccc4)CC3)O2)CC1 (configuration not stated)	8.6	4.68	14.5	7.21	45
COc1ccccc1N1CCN(CC2COC3(CCSCC3)O2)CC1 (configuration not stated)	6.84	14.8	9.33	7.48	36
COc1ccccc1N1CCN(CC2COC3(CCN(C(=O)Nc4ccccc4)CC3)O2)CC1 (configuration not stated)	7.26	13.2	33.1	7.22	28
COc1ccccc1N1CCN(CC2COC3(CCN(C(=O)NC(C)(C)C)CC3)O2)CC1 (configuration not stated)	6.53	35.5	87.1	–	–
COc1ccccc1N1CCN(CC2COC3(CCN(C(=O)c4ccco4)CC3)O2)CC1 (configuration not stated)	7.38	28.2	42.7	7.12	33
COc1ccccc1N1CCN(CC2COC3(CCN(S(=O)(=O)c4cccc([N+](=O)[O-])c4)CC3)O2)CC1 (configuration not stated)	7.98	0.912	43.7	–	–
COc1ccccc1N1CCN(CC2COC3(CCN(C(=O)C4CCCN4)CC3)O2)CC1 (configuration not stated)	6.71	26.9	36.3	–	–
COc1ccccc1N1CCN(CC2COC3(CCN(S(=O)(=O)c4ccc(Cl)cc4)CC3)O2)CC1 (configuration not stated)	7.37	7.08	37.2	–	–
COc1ccccc1N1CCN(CC2COC3(CCN(S(C)(=O)=O)CC3)O2)CC1 (configuration not stated)	7.18	23.4	145	–	–
COc1ccccc1N1CCN(CC2COC3(CCN(C(=O)C(F)(F)F)CC3)O2)CC1 (configuration not stated)	7.5	417	324	–	–
COc1ccccc1N1CCN(CC2COC3(CCN(C(=O)c4ccccc4)CC3)O2)CC1 (configuration not stated)	7.45	20.4	58.9	–	–
